Compound activity: PubChem BioAssay, The Scripps Research Institute Molecular Screening Center
ARFGAP1 inh: inhibitors of rat ARFGAP1; Arfgap1-stimulated ARF1 GTP hydrolysis, GDP FP detection; actives 0.26% (n = 360,000); inhibition, % at 16.5 µM; AID 651572; Q62848;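 active means inhibition above a per-plate limit, mean inhibition of low control wells plus 3 SD, cut at about 25% in these data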;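 further: 0% = DMSO wells with enzyme and 100% = wells lacking Arfgap1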
Target sequence (Q62848 1-136 limits assumed): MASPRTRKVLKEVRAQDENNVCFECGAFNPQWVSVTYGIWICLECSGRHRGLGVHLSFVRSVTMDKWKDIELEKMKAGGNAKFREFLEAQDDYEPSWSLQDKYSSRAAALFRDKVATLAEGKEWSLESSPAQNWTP
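Material: rat Arfgap1 GAP domain (His6, aa 1-136), purified enzyme. Also added: human ARF1(Δ1-17)-GTP substrate. Compound dosing: 16.5 µM single point, 1.26% DMSO. Timing: enzyme reaction 120 min at 25 °C after 20 min preincubation. Signal: GDP detection by fluorescence polarization. Read-out basis: percent inhibition of GAP-stimulated GDP formation, scaled between DMSO and no-Arfgap1 medians.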
TDP2 inh: TDP2 (human) inhibition, absorbance primary screen; inhibition, % at 12.8 µM; actives 0.34% (n = 370,000); recombinant TDP2, T5PNP hydrolysis, p-nitrophenol absorbance 415 nm; AID 720702; O95551;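 active means inhibition above the mean of all tested compounds plus 3 SD, set per campaign, cut at about 25% in these data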;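 further: 0% = DMSO with enzyme and 100% = buffer with substrate but no TDP2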
Target sequence (O95551 whole entry, looked up): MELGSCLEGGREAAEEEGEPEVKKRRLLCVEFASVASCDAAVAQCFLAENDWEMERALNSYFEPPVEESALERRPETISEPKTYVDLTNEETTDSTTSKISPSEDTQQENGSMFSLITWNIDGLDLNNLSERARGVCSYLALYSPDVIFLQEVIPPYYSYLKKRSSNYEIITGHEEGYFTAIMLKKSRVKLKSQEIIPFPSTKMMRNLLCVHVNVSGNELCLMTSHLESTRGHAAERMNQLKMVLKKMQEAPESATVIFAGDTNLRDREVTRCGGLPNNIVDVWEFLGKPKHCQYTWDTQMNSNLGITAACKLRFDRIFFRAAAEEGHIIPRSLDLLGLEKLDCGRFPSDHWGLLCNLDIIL
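Material: recombinant human TDP2; quantity: TDP2 enzyme at 120 nM final; medium: Tris-HCl pH 7.5 with MgCl2; compound: single concentration, 12.8 µM nominal, with 1% DMSO; incubation: 2 h enzyme incubation at 37 °C; signal: epi absorbance; measure: percent inhibition; benchmarks: high control without enzyme, low control DMSO plus TDP2; repeats: singlicate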
MBD2 DNA inh: MBD2-methylated oligo binding inhibition | Q9UBB5 | TR-FRET, MBD2 binding to methylated oligonucleotide | inhibition, % at 4.4 µM | actives 0.31% (n = 370,000); in the data active means inhibition above about 13%
ASAP1 GAP inh: blocks human ASAP1-stimulated Arf1 GTP hydrolysis; GDP FP detection; actives 0.19% (n = 360,000); inhibition, % at 16.5 µM;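 further: 0% = vehicle with enzyme and substrate and 100% = no enzyme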
UHRF1 binding: blocks human UHRF1 binding to methylated DNA; actives 0.75% (n = 370,000); UHRF1 binding to methylated oligo, TR-FRET; inhibition, % at 4.4 µM; Q96T88; in the data active means inhibition above about 21%;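 further: UHRF1 SRA domain binding a hemimethylated CpG hairpin DNA probe; 0% = median of test compound wells and 100% = reference inhibitor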
LEDGF integ inh: blocks HIV-1 LEDGF/p75-dependent DNA integration; inhibition, % at 3.7 µM; AID 743269; actives 0.64% (n = 370,000); TR-FRET IN-LEDGF/p75 DNA integration, Eu/Cy5;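 active means inhibition above the screen-wide mean plus 3 SD, cut at about 13% in these data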;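 further: signal is the Cy5 over europium emission ratio at 671 and 618 nm; 0% = plate median of compound wells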
TDP2 confirm: human TDP2 inhibition, confirmation. AID 743263. recombinant human TDP2, absorbance read-out. shares compounds with TDP2 inh. inhibition, % at 12.8 µM. actives 22% (n = 1,100);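 further: 0% = vehicle with enzyme and 100% = no enzyme buffer only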
IN multimer act: counter-screen for LEDGF/p75 integration inhibitors: HIV-1 integrase multimerization activators; activation, % at 7.7 µM; TR-FRET HIV-1 integrase multimerization, biochemical; AID 1053131; actives 17% (n = 2,000); shares compounds with LEDGF integ inh; in the data active means activation above about 8.9%
TRFRET interf: optically interferes with TR-FRET readout in LEDGF counter-screen | shares compounds with LEDGF integ inh | TR-FRET optical interference counterscreen, HIV-1 IN multimerization | inhibition, % at 7.7 µM | 2,000 tested, under 10 active | AID 1053135;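 active means inhibition above the mean over all tested compounds plus 3 SD, which no compound reached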;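 further: 0% = integrase with antibodies and DMSO and 100% = antibodies without integrase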
IN-LEDGF confirm: confirmation of HIV-1 LEDGF/p75-dependent integration inhibitors. shares compounds with LEDGF integ inh. TR-FRET LEDGF/p75-dependent HIV-1 integration, biochemical. inhibition, % at 3.7 µM. actives 36% (n = 2,000); in the data active means inhibition above about 14%
* = called active by the depositor; . = no result shown. Hits are enriched below; roughly 2% of the tested compounds scored in any of these assays. Unless noted, no stated cut-off is given here; in the data, active means inhibition above about 25%; inactive means the rest.

SMILES | ARFGAP1 inh | TDP2 inh | MBD2 DNA inh | ASAP1 GAP inh | UHRF1 binding | LEDGF integ inh | IN multimer act | TRFRET interf | IN-LEDGF confirm | others
O=C(CN1CCOCC1)c1cccc2ccccc12 | -7 | 25* | -7 | -16 | 2 | 2 | . | . | . | TDP2 confirm=16
O=C(NCCN1CCC2(CC1)C(=O)NCN2c1ccccc1)C(c1ccccc1)c1ccccc1 | 13 | 6 | 1 | 8 | -1 | 2 | . | . | .
CCN(CC)c1ccc(N=Cc2c(O)n(Cc3ccccc3)c(=O)[nH]c2=O)cc1 | 3 | 4 | 3 | 3 | -3 | -3 | . | . | .
CN(C)c1ccc(/C=C2\C(=O)NC(=O)N(CCc3ccc(F)cc3)C2=O)cc1 | -15 | 1 | 0 | -2 | -2 | -1 | . | . | .
O=c1[nH]c(=O)n(Cc2ccco2)c(O)c1/C=N/N1CCCCC1 | -7 | 1 | -4 | -5 | 6 | 23* | -2 | 7 | 9
COC(=O)C1=C(c2ccc(-c3ccccc3)c(F)c2)C[C@@H]2CC[C@H]1N2C(=O)NCCOc1ccc(OC)cc1 | 3 | -22 | -7 | 14 | 7 | 15* | -2 | 8 | -6
COc1ccc(-c2cc(=O)oc3c(C)c(OC(C)C(=O)N4C[C@H]5C[C@@H](C4)c4cccc(=O)n4C5)ccc23)cc1 (stereo partly drawn) | 1 | -9 | -2 | -3 | 0 | 3 | . | . | .
O=C(NCCN1CCC2(CC1)C(=O)NCN2c1ccccc1)c1ccc(OC(F)(F)F)cc1 | -3 | -1 | 10 | 10 | 7 | 1 | . | . | .
COc1ccc(CN2Cc3cc(N4CCOCC4)ccc3-n3nncc3C2)cc1 | 0 | 1 | -4 | -3 | -3 | 1 | . | . | .
Clc1cc(Cl)cc(CN2Cc3cc(Br)ccc3-n3nncc3C2)c1 | -5 | -12 | -5 | -20 | -2 | 6 | . | . | .
CN(C)[C@@H]1C(=O)C(C(N)=O)=C(O)[C@@]2(O)C(=O)C3=C(O)c4c(O)ccc(Cl)c4[C@@](C)(O)[C@H]3C[C@@H]12 | 0 | -5 | -5 | 3 | 2 | 14* | 6 | -29 | 5
O=C(NC1CCCCC1)N1Cc2ccc(Br)cc2-n2nncc2C1 | 0 | -5 | 2 | -12 | -1 | -1 | . | . | .
Cc1cc(/C=C2\C(=O)NC(=O)N(c3ccc(Cl)cc3)C2=O)c(C)n1-c1cccc(C(=O)O)c1 | -2 | 0 | 5 | 3 | 6 | 10 | . | . | .
CCCCn1c(NC(=O)c2ccco2)c(C(=O)OCC)c2nc3ccccc3nc21 | 8 | 79* | 10 | 22 | 17 | 30* | -2 | 6 | 62* | TDP2 confirm=76*
CCCCn1c(NS(=O)(=O)c2ccc(C)cc2)c(C(=O)OCC)c2nc3ccccc3nc21 | 13 | 71* | 0 | 19 | 13 | 32* | 1 | -4 | 11 | TDP2 confirm=36*
CCOc1ccccc1-n1c(O)c(C=Nc2ccc(N(CC)CC)cc2)c(=O)[nH]c1=O | -6 | 5 | -6 | -9 | -1 | 14* | 2 | -11 | -6
COc1cc2c(cc1OC)-c1c(OC)c(OC)cc3c1C(C2)N(C)CC3 (stereo not drawn) | -7 | 52* | 13 | -3 | 34* | 20* | 2 | -8 | 11 | TDP2 confirm=60*
O=c1[nH]c(=O)n(Cc2ccco2)c(O)c1C=NC1CC1 | 4 | -1 | 2 | -22 | 1 | -1 | . | . | .
COc1ccc(CN2Cc3cc(-c4ccc(OC)cc4)ccc3-n3nncc3C2)cc1 | 3 | -3 | 3 | -5 | 1 | 17* | 1 | -4 | -3
Nc1c(Br)cc2c3c(cccc13)-c1ccccc1-2 | -12 | 64* | 6 | 6 | 12 | 6 | . | . | . | TDP2 confirm=17
COc1ccc(OCC#CCN2CCNCC2)cc1 | 1 | 31* | -2 | -8 | 0 | 2 | . | . | . | TDP2 confirm=2
CC(C)c1ccc(N2C(=O)NC(=O)/C(=C\c3cnc(-c4ccccc4)nc3)C2=O)cc1 | -7 | 5 | -1 | 11 | 15 | -1 | . | . | .
CCn1cc(C=C2C(=O)NC(=O)NC2=O)c2ccccc21 | -4 | 28* | 1 | -2 | -8 | -1 | . | . | . | TDP2 confirm=7
CN(C)[C@@H]1C(=O)C(C(N)=O)=C(O)[C@@]2(O)C(=O)C3=C(O)c4c(O)cccc4[C@@](C)(O)C3C[C@@H]12 (stereo partly drawn) | -5 | 6 | -2 | 18 | 11 | 18* | 5 | -26 | 3
O=C(NCCN1CCC2(CC1)C(=O)NCN2c1ccccc1)c1ccc(Cl)c(Cl)c1 | 4 | 2 | 2 | -5 | -5 | 2 | . | . | .
SMILES | ARFGAP1 inh | TDP2 inh | MBD2 DNA inh | ASAP1 GAP inh | UHRF1 binding | LEDGF integ inh | IN multimer act | TRFRET interf | IN-LEDGF confirm | others
Cc1ccc(C(=O)NCCN2CCC3(CC2)C(=O)NCN3c2ccccc2)cc1 | 2 | 3 | -3 | 8 | -3 | 2 | . | . | .
COc1ccc(CN2C(=O)NC(=O)/C(=C\c3cc(OC)c(OC)c(OC)c3)C2=O)cc1 | 4 | 6 | -6 | -7 | -5 | -2 | . | . | .
CCOc1cccc(N2C(=O)/C(=C/c3ccco3)C(=O)NC2=S)c1 | -5 | -5 | 12 | 4 | 50* | 22* | 9.8* | -49 | 76*
O=c1nc(/C=C/c2ccc(Cl)cc2Cl)cc(C(F)(F)F)[nH]1 | -4 | 29* | -4 | -2 | 0 | 2 | . | . | . | TDP2 confirm=18
O=C(NC1CCCCC1)Oc1cc2oc(=O)sc2cc1Cl | 9 | 29* | 8 | 0 | 6 | 0 | . | . | . | TDP2 confirm=12
CC(C)OCCCNC(=O)c1c(N)n(CC2CCCO2)c2nc3ccccc3nc12 (stereo not drawn) | 1 | 82* | 6 | 3 | 10 | 29* | 0 | -1 | 8 | TDP2 confirm=7
CN1C(=O)CCS(=O)(=O)C1c1ccc(Cl)cc1 (stereo not drawn) | . | -1 | -4 | . | 2 | 2 | . | . | .
CCCCn1c(N)c(C(=O)OCCOC)c2nc3ccccc3nc21 | -3 | 7 | -6 | 15 | 0 | 4 | . | . | .
